Assay results from different studies.
Protocols differ between the studies behind these lines. pEC50, pIC50: −log10 of the molar value.
SLC22A2: Solute carrier family 22 member 2 (SLC22A2, Homo sapiens, UniProt O15244)

SMILES | target or system | test | system | setting | measurement | result
CC(C)n1cc(C#N)c2cc(-n3cc(C(=O)O)cn3)ccc21 | – | – | human, plasma | oral, 400 mg, single dose, fasted, healthy volunteers | half-life | 13.1 h
COC(=O)c1csc(C(=O)c2c[nH]c3ccccc23)n1 | Aryl hydrocarbon receptor (AHR, Homo sapiens, UniProt P35869) | reporter gene, agonist, luciferase | – | – | pEC50 | 8.34
CON=C(N)c1ccc(-c2ccc(-c3ccc(C(N)=NOC)cc3)o2)cc1 | Cytochrome P450 1B1 (CYP1B1, Homo sapiens, UniProt Q16678) | enzyme activity, substrate | – | – | Km | 0.3 µM
COc1ccc(-c2ocnc2C(=O)NCCCn2cncn2)cc1Cl | THLE | cell growth or viability | – | – | pIC50 | 3.93
O=C(O)CSc1nnc(Br)n1-c1ccc(C2CC2)c2ccccc12 | SLC22A2 | transporter uptake, inhibitor | MDCK-II | 100 µM, 5 min | inhibition | 26%
CC(C)(O)c1ccccc1-c1ccc2[nH]c(/C=C/c3ccc(C(F)(F)F)cc3)nc2c1 | – | – | male human, plasma | oral, 60 mg, single dose, fasted, healthy volunteers | half-life | 53.4 h
CC[C@H](C)[C@H](NC(=O)[C@H](CCC(=O)O)NC(=O)[C@H](CO)NC(=O)[C@@H](NC(=O)[C@@H](N)CO)C(C)C)C(=O)N[C@@H](CCC(N)=O)C(=O)N[C@@H](CC(C)C)C(=O)N[C@@H](CCSC)C(=O)N[C@@H](Cc1cnc[nH]1)C(=O)N[C@@H](CC(N)=O)C(=O)N[C@@H](CC(C)C)C(=O)NCC(=O)N[C@@H](CCCCN)C(=O)N[C@@H](Cc1cnc[nH]1)C(=O)N[C@@H](CC(C)C)C(=O)N[C@@H](CC(N)=O)C(=O)N[C@@H](CO)C(=O)N[C@@H](CCSC)C(=O)N[C@@H](CCC(=O)O)C(=O)N[C@@H](CCCN=C(N)N)C(=O)N[C@H](C(=O)N[C@@H](CCC(=O)O)C(=O)N[C@@H](Cc1c[nH]c2ccccc12)C(=O)N[C@@H](CC(C)C)C(=O)N[C@@H](CCCN=C(N)N)C(=O)N[C@@H](CCCCN)C(=O)N[C@@H](CCCCN)C(=O)N[C@@H](CC(C)C)C(=O)N[C@@H](CCC(N)=O)C(=O)N[C@@H](CC(=O)O)C(=O)N[C@H](C(=O)N[C@@H](Cc1cnc[nH]1)C(=O)N[C@@H](CC(N)=O)C(=O)N[C@@H](Cc1ccccc1)C(=O)O)C(C)C)C(C)C | – | chemical stability, HPLC | aqueous buffer | 0.5 mg/mL, 2 min, pH 6.5 | compound remaining | 100%
C=C[C@H]1C[N@@]2CC[C@H]1C[C@@H]2[C@@H](O)c1ccnc2ccc(OC)cc12 | SLC22A2 | transporter uptake, inhibitor | MDCK-II | 100 µM, 5 min | inhibition | 78%
COc1ccc(S(=O)(=O)ON=C2C=C(C)C(=O)C(C)=C2)cc1 | MDA-MB-468 | cell growth or viability | – | – | CC50 | 2570 nM
